Bioassay records (PubChem)
Apaf-1 act: activators of human Apaf-1 apoptosome, primary screen, biochemical, DEVD-Rh110 fluorescence, uHTS | 0.31% of 330,000 active | activity change, negative = activation, % at 20 µM | Apaf-1 apoptosome caspase-3 activation; hits give low values | AID 489031, 2010 | Apoptotic protease-activating factor 1 (Homo sapiens), O14727;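 active = activity change at or below -40% at 20 µM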
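Material: biochemical Apaf-1 apoptosome reconstitution; Medium: 20 mM HEPES buffer, pH 7.5, containing CHAPS and BSA; Reagent: dATP, cytochrome c, and (Z-DEVD)2-Rh110 caspase-3 substrate; Times: 30 min preincubation, 50 min reaction, room temperature; Signal: Rh110 fluorescence, excitation 480 nm, emission 540 nm; Measure: Caspase-3 activity via Apaf-1.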
Rh110 interf act: Rh110 fluorescence interference by putative Apaf-1 activators, confirmation, artefact control for Apaf-1 activator project, biochemical, 20 µM; shares compounds with Apaf-1 act; quenched caspase reaction, Ex480/Em540; fluorescence interference (activity change), % at 20 µM, hits read low; 980 tested, under 10 active;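 active = mean activity change at or below -40% when tested at 20 µM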
Apaf-1 act conf: Apaf-1 activators, single-dose retest, confirmation, biochemical, fluorescence, DEVD-Rh110, 20 µM; shares compounds with Apaf-1 act; reconstituted apoptosome caspase-3 activity; hits give low values; activity change, negative = activation, % at 20 µM; 5% of 980 active;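 active = mean activity change at or below -40%, meaning activation of 40% or more, at 20 µM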
Large screens that a line does not name were inactive (follow-up assays come after a bar, where shown). Only a sample is shown.

O=S(=O)(c1ccc(Br)cc1)N1CCN(c2ccc3nnc(-c4ccccc4)n3n2)CC1	none
CCCN1CCCc2cc(CN)ccc21	none
CCOC(=O)c1nn(-c2ccccc2)c(=O)cc1OCC(=O)Nc1cc(C)ccc1OC	Apaf-1 act -57 | Rh110 interf act inactive | Apaf-1 act conf inactive
COc1ccc2c(c1)Cc1sc(NC(=O)c3cccs3)nc1-2	none
CSc1ncccc1C(=O)NCCc1ccc(Cl)cc1	Apaf-1 act -99 | Rh110 interf act inactive | Apaf-1 act conf inactive
COc1ccc(-c2ccc(C(c3c(C)[nH][nH]c3=O)c3c(C)[nH][nH]c3=O)o2)c([N+](=O)[O-])c1	none
Nc1ccc(N2CCCCC2)c2nonc12	none
COc1ccc2c(c1)Cc1sc(NC(=O)c3ccccc3)nc1-2	none
CN(C)CCn1c2c(c(SCC(=O)Nc3ccc4c(c3)OCCO4)nc1=O)CCCC2	Apaf-1 act -62 | Rh110 interf act inactive | Apaf-1 act conf inactive
CCN1CCN(C2=C(NS(=O)(=O)c3ccccc3)C(=O)c3ccccc3C2=O)CC1	none
C/C(=C\C(=O)c1ccc(Br)cc1)NCc1ccccc1	Apaf-1 act -235 | Rh110 interf act inactive | Apaf-1 act conf inactive
Nc1ccc(N2CCCCCC2)cc1	none
CSc1ccc(CN(C)C(=O)c2cccc(S(=O)(=O)NCc3ccccc3)c2)cc1	none
CCN1CCN(Cc2ccc(NC(=O)c3cc(NC(=O)C4=NN(c5ccccc5)C(=O)C4)cc(OC)c3)cc2C(F)(F)F)CC1	none
CC1CCN(C2=C(NS(=O)(=O)c3ccc(Cl)cc3)C(=O)c3ccccc3C2=O)CC1	none
NC(=O)c1cc(N)ccc1N1CCCC1	none
CS(=O)(=O)N(CC(=O)Nc1c(F)cccc1F)Cc1ccccc1	Apaf-1 act -59 | Rh110 interf act inactive | Apaf-1 act conf inactive
O=C(NCc1cccs1)c1cccnc1C(=O)O	Apaf-1 act -79 | Rh110 interf act inactive | Apaf-1 act conf inactive
O=C(c1ccc(S(=O)(=O)N2CCCC2)cc1)N(c1ccc(F)cc1)C1C=CS(=O)(=O)C1 (centres undefined)	Apaf-1 act -313.5 | Rh110 interf act inactive | Apaf-1 act conf inactive
CCN(CC)CCN(C(=O)c1ccc(C(=O)c2ccccc2)cc1)c1nc2ccc(OC)cc2s1	none
CCc1sc(NC(=O)CCC(=O)O)nc1-c1cc2ccccc2oc1=O	Apaf-1 act -222.7 | Rh110 interf act inactive | Apaf-1 act conf inactive
O=C(NCc1ccccc1)C1(CC2CC(c3ccccc3)=NO2)CCNCC1 (centres undefined)	none
C=C(C)Cc1c(C)c(C#N)c2[nH]c3ccccc3n2c1=O	none
COc1ccc(-n2nc3cc(N)c(Br)cc3n2)cc1	none
CC(C)(C)c1cc(C(=O)N2CCN(c3ncccn3)CC2)ccn1	Apaf-1 act -49.8 | Rh110 interf act inactive | Apaf-1 act conf inactive
Cc1[nH]n(-c2ccccc2)c(=O)c1C(C[N+](=O)[O-])c1ccc(Cl)cc1 (centres undefined)	none
Cc1cccc(OCc2nc3ccccc3c(=O)n2N)c1	Apaf-1 act -91.6 | Rh110 interf act inactive | Apaf-1 act conf inactive
CCOC(=O)c1ccc(NC2=CC(=O)C(=O)c3ccccc32)cc1	none
O=C(CCCC(=O)OCC(Cl)=C(Cl)Cl)Nc1ccccc1F	Apaf-1 act -61 | Rh110 interf act inactive | Apaf-1 act conf inactive
CCN(Cc1ccccc1)S(=O)(=O)c1ccc(C(=O)N(CCCN(C)C)c2nc3cc(C)cc(C)c3s2)cc1	none
CC1=NN(c2ccc(Cl)cc2)C(=O)C1C(c1cccc(O)c1)c1c(C)[nH]n(-c2ccc(Cl)cc2)c1=O (centres undefined)	none
C#CCOCCOCCOCCNc1nc(N2CCN(C(=O)CCCCCCCCCCNC(=O)Cn3cc(CCCCCN)nn3)CC2)nc(N2CCN(C(=O)CCCCCCCCCCNC(=O)[C@H](CO)n3cc(CCCCCN)nn3)CC2)n1	none
NC1=NC[C@H](Cc2ccccc2)N1CCc1cc(C(F)(F)F)cc(C(F)(F)F)c1	none
Cc1c(C=O)c(Cl)n(C)c(=O)c1C#N	none
Cc1ccc(-n2c(O)c(/C=N/Nc3ccc(S(=O)(=O)N4CCOCC4)cc3[N+](=O)[O-])c3ccccc3c2=O)c(C)c1	none
CCN(Cc1ccccc1)S(=O)(=O)c1ccc(C(=O)N(CCCN(C)C)c2nc3cc4c(cc3s2)OCCO4)cc1	none
